This note sets out measurements from ChEMBL document CHEMBL4052607 (J Med Chem, 2017).

The species entered for assay [1] is Homo sapiens. The experiment in a line: Selectivity ratio of Ki for human D2 receptor to Ki for human D3 receptor. The method in brief: (§1)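 Membranes from HEK293 cells stably expressing hD2R (long) or hD3R, 10 μg protein per tube, were incubated with 0.4 nM [3H]N-methylspiperone in EBSS with 0.2 mM sodium metabisulfite. Compound was tested over 13 half-log steps, 10 μM to 10 pM, in triplicate for 1 h at RT. Nonspecific binding was set with 10 μM (+)-butaclamol. Bound ligand was collected on PEI-soaked GF/B filters and counted by scintillation. Ki came from Cheng-Prusoff, at least 3 experiments.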

Assay [2] deals with T1, D(2) dopamine receptor (Homo sapiens, UniProt P14416). The experiment in a line: Displacement of [3H]N-methylspiperone from human D2L receptor expressed in HEK293 cell membranes after 1 hr by liquid scintillation counting analysis. The method in brief:
as §1

Assay [3] has as its target T1, D(2) dopamine receptor. The experiment in a line: Antagonist activity at D2 long receptor (unknown origin) expressed in CHOK1 cells assessed as inhibition of dopamine induced beta-arrestin recruitment after 90 mins by DiscoveRx PathHunter assay. In kind it is cell-based. (Activated receptors often draw arrestin, which recruitment assays turn into a signal.)
Assay [4] has as its target T2, D(3) dopamine receptor (Homo sapiens, UniProt P35462). The experiment in a line: Displacement of [3H]N-methylspiperone from human D3 receptor expressed in HEK293 cell membranes after 1 hr by liquid scintillation counting analysis. For orientation: Displacement assays read how much labelled ligand stays bound in the presence of the test substance.
The target in assay [5] is T2, D(3) dopamine receptor.
Assay [6] has as its target T1, D(2) dopamine receptor. The experiment in a line: Agonist activity at D2 long receptor (unknown origin) expressed in CHOK1 cells assessed as beta-arrestin recruitment up to 30 uM after 90 mins by DiscoveRx PathHunter assay. In kind it is cell-based. The method in brief:
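Agonist mode in CHO-K1 cells expressing D2R long isoform fused to a β-galactosidase fragment, with β-arrestin-2 carrying the complementary fragment. Compound in PBS plus 0.2 μM sodium metabisulfite was preincubated 90 min at 37°C. PathHunter reagent was then added for 30 min at RT and luminescence read. RLU were normalized to the response at maximal dopamine.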

For orientation: Ki means the dissociation constant of the complex between target and ligand, obtained from inhibition or displacement. Low readings indicate a stronger hold on the target, high ones a looser hold on the target. The term Kb denotes the equilibrium dissociation constant of an antagonist, usually derived from a functional assay. What is called pKb is the Kb on a negative log10 scale, so that one unit is a factor of ten.

SMILES strings stand for the structures. Activity calls are given as the source filed them. The calls are words filed in the database; no cut-off is given here.

T1 sequence (P14416 whole entry): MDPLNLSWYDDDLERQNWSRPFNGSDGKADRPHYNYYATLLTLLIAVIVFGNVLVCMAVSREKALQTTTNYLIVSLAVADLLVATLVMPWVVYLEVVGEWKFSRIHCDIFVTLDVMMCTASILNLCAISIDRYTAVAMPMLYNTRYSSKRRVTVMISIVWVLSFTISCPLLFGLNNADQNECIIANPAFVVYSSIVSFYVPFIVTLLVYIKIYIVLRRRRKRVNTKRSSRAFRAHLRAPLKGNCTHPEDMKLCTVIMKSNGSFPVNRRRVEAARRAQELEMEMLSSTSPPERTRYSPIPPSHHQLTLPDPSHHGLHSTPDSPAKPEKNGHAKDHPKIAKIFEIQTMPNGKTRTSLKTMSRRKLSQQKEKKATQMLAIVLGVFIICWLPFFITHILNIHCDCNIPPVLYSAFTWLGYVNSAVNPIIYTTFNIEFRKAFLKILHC
T2 sequence (P35462 whole entry): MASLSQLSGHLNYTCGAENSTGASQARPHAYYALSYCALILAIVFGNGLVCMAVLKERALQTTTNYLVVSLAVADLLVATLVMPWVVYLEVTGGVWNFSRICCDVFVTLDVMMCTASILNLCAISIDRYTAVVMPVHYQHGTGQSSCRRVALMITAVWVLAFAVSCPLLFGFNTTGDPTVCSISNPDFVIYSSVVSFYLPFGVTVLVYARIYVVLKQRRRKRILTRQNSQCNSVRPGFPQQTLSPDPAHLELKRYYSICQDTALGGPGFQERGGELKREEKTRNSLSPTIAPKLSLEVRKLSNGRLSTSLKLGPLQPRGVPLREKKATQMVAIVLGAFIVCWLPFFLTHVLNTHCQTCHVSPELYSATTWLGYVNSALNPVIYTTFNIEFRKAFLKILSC

Take `N#Cc1ccc2c(c1)CNCC2`: in assay [1], the Ratio Ki stood at 7.5. The values for the Ki in assay [2] and in assay [4] were 11.4 µM and 1.52 µM, respectively. For the same compound, in assay [3], the Kb turned out to be 4.27 µM. The pKb in assay [3] was 5.37; in assay [5] it was 5.49. Further, the result in assay [6] was inactive.

Take `N#Cc1ccc2c(c1)CCN(CC[C@H]1CC[C@H](NC(=O)c3ccnc4ccccc34)CC1)C2`: the result in assay [6] was inactive.

On to `N#Cc1cccc(N2CCNCC2)c1`, for which, in assay [1], the Ratio Ki came to 8.4. Moreover, the Ki in assay [2] amounted to 4.89 µM; in assay [4] it was 0.581 µM. For the same compound, in assay [3], the Kb came to 2.09 µM. Besides, the pKb stood at 5.68 in assay [3] and 5.42 in assay [5]. For the same compound, in assay [6], the result was inactive.
